Sampled rows, rich in hits. Any-hit rate of the full collection: about 2.1%.
TRPN1 ag = zebrafish TRPN1 (NompC) channel agonism; AID 1424; HEK293 zebrafish TRPN1-YFP, Fluo-8 calcium fluorescence; 100% = response to 87 µM carbachol; actives 0.18% (n = 220,000); activation, % at 3 µM;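 active = activation above its plate's cutoff, the mean activation of test wells on that plate plus 3 SD, cut at about 19% in these data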;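 also: 0% = DMSO alone and 100% = 87 µM carbachol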
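Material: zebrafish TRPN1-YFP in HEK293 cells. Doses: one dose of 3 µM, 0.3% DMSO. Incubation: dye 1 h 37 °C plus 30 min RT. Measured by: intracellular calcium fluorescence with Fluo-8.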
CRFR2-BP antag = blocks CRF-induced signaling of the CRF-BP/CRF-R2 complex | actives 0.59% (n = 350,000) | inhibition, % at 11.8 µM | AID 588475 | HEK293 CRF-R2/CRF-BP, CRF-induced calcium fluorescence;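 active = inhibition of the ligand-induced calcium signal above about 50% at the single tested concentration, limit read from the data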
VIM-2 inh = blocks Pseudomonas aeruginosa VIM-2 metallo-beta-lactamase | purified VIM-2, nitrocefin hydrolysis, epi-absorbance fluorescence | inhibition, % at 5.6 µM | actives 0.89% (n = 290,000) | AID 1527;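 active = inhibition above the mean of all tested compounds plus 3 SD, cutoff set per screening run, cut at about 7.5% in these data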;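 also: red hydrolysis product quenches plate fluorescence so inhibitors raise well fluorescence; 0% = enzyme with DMSO and 100% = DMSO without enzyme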
IMP-1 inh = blocks Pseudomonas aeruginosa IMP-1 metallo-beta-lactamase; actives 0.45% (n = 290,000); purified IMP-1, nitrocefin hydrolysis, epi-absorbance fluorescence; inhibition, % at 5.6 µM; AID 1556;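 active = inhibition above the mean plus 3 SD of all compounds in the same screening run, cut at about 4.5% in these data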;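 also: 0% = IMP-1 with DMSO and 100% = DMSO wells lacking enzyme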
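System: purified IMP-1; amount: IMP-1 0.2 nM before substrate addition; compound: single dose, 5.6 µM; times: 25 °C, 15 min preincubation, 25 min reaction; signal: Epi-absorbance via hydrolysed-nitrocefin quenching of white-plate fluorescence, 480/530 nm, EDTA stop; benchmarks: DMSO with and without IMP-1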
CRFR2-BP ag = CRF-BP/CRF-R2 complex agonism; HEK293 CRF-R2/CRF-BP, calcium dye fluorescence (FLIPR); percent of saturating CRF peptide response; activation, % at 13.2 µM; actives 0.46% (n = 350,000);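 active = activation of at least 50%, plus an integration ratio under a set limit after plate pattern correction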;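 also: plate controls were neutral control wells without compound for no effect and CRF at EC100 for full effect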
TRPML3 ag = agonists of human TRPML3 channel. activation, % at 3 µM. actives 0.29% (n = 220,000). AID 1448. HEK293 TRPML3-YFP, Fluo-8 calcium fluorescence; 100% = the carbachol control signal;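 active = activation above its plate's cutoff, the mean activation of the plate's test wells plus 3 SD, cut at about 12% in these data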;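 also: 0% = DMSO only wells and 100% = carbachol wells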
Target sequence (Q8TDD5 whole entry, looked up): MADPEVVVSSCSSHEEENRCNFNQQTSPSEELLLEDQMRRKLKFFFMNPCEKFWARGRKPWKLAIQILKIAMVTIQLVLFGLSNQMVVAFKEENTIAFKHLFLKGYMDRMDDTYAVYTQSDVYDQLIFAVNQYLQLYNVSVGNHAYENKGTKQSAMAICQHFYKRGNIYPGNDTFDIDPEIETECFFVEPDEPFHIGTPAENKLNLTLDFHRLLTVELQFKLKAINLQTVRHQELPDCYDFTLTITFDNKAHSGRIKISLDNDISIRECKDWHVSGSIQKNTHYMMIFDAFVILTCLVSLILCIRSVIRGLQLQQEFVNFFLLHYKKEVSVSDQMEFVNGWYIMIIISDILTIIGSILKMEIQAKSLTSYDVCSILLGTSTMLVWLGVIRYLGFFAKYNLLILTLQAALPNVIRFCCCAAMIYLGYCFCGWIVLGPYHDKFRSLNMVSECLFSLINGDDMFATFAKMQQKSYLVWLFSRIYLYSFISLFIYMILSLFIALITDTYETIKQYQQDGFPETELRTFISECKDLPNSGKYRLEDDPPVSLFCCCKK
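Test system – HEK293 line with stable expression of human TRPML3-YFP channel · Control set – carbachol 87 µM final as high control (100%), DMSO as low control (0%) · Signal – Fluo-8 calcium dye fluorescence, ex 470-495, em 515-575 nm · Incubation – 1-h 37 °C dye load, 5-s basal, 120-s post-compound reads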
* hit, by the source's call.

Cc1cc(C)n(-c2ccc(C(=O)Oc3ccc4c(c3)OCO4)cc2)n1 was read as TRPN1 ag -1, CRFR2-BP antag 73*, VIM-2 inh -1, IMP-1 inh -3, CRFR2-BP ag -1 and TRPML3 ag -1.
CCCc1nc2sc3c(SCC(=O)NCc4ccco4)ncnc3c2c2c1CCC2 was read as TRPN1 ag 0, CRFR2-BP antag -3, VIM-2 inh 1, IMP-1 inh 15*, CRFR2-BP ag 0 and TRPML3 ag 0.
For COc1ccccc1NC(=O)CN1C(=O)CCS(=O)(=O)c2ccccc21 the results were TRPN1 ag 0, CRFR2-BP antag 84*, VIM-2 inh -3, IMP-1 inh -2, CRFR2-BP ag -3 and TRPML3 ag 1.
CN(C)c1ccc(C(=S)N2CCCCCC2)cc1 was read as TRPN1 ag 1, CRFR2-BP antag 4, VIM-2 inh -2, IMP-1 inh 5.5*, CRFR2-BP ag -1 and TRPML3 ag 1.
`O=C(c1cn2ccccc2n1)N1CCCC(Nc2ccc(F)c(F)c2)C1` (centres undefined) gave CRFR2-BP antag -11, VIM-2 inh -2, IMP-1 inh -3 and CRFR2-BP ag 0.
CCCCOc1ccc(C(=O)N2CCN(c3ncccn3)CC2)cc1 was read as CRFR2-BP antag 5, VIM-2 inh -2, IMP-1 inh -4 and CRFR2-BP ag -2.
`CC(C)N1CCc2c(sc(NC(=O)c3ccc(S(=O)(=O)N4CCc5ccccc54)cc3)c2C(N)=O)C1` gave TRPN1 ag 6, CRFR2-BP antag -188, VIM-2 inh -1, IMP-1 inh -2, CRFR2-BP ag 107* and TRPML3 ag 2.
COc1cc(NC(=S)NCCCN2CCOCC2)c(OC)cc1Cl was read as TRPN1 ag -2, CRFR2-BP antag -5, VIM-2 inh -1, IMP-1 inh -3, CRFR2-BP ag -1 and TRPML3 ag 1.
For CC1CC(C)CN(CCCNC(=O)c2ccc3c(c2)N(Cc2ccccc2)C(=O)c2ccccc2S3=O)C1 (centres undefined) the results were CRFR2-BP antag -17, VIM-2 inh 0, IMP-1 inh -1 and CRFR2-BP ag 0.
Cc1ccc(-c2nn(C)c(=O)c3ccccc23)cc1CNS(C)(=O)=O was read as TRPN1 ag 1, CRFR2-BP antag -8, VIM-2 inh 7, IMP-1 inh -2, CRFR2-BP ag -2 and TRPML3 ag 1.
Screening COc1ccc(-c2n[nH]c(=S)n2-c2ccccc2C)cc1 returned CRFR2-BP antag 6, VIM-2 inh 8.8*, IMP-1 inh -1 and CRFR2-BP ag 2.
Screening COc1ccc(CCNC(=O)c2cccc3c2C(=O)N(C2CCCCC2)C3)cc1OC returned CRFR2-BP antag 74*, VIM-2 inh 0, IMP-1 inh -4 and CRFR2-BP ag -2.
Fc1ccc(-c2ccc(CNCc3ccccn3)o2)cc1 was read as CRFR2-BP antag 1, VIM-2 inh 11*, IMP-1 inh -3 and CRFR2-BP ag 0.
Cc1c(C(=O)NCc2ccccc2CN2CCCC2)oc2ccc(F)cc12 was read as CRFR2-BP antag -20 and CRFR2-BP ag 1.
Screening CC(=O)N1N=C(c2ccc(Cl)cc2)CC1c1ccco1 (centres undefined) returned TRPN1 ag 0, CRFR2-BP antag -11, VIM-2 inh 9.9*, IMP-1 inh -1, CRFR2-BP ag 0 and TRPML3 ag -1.
For CCc1ccc(S(=O)(=O)Nc2cc(SCC(=O)O)c(O)c3ccccc23)cc1 the results were TRPN1 ag 1, CRFR2-BP antag 7, VIM-2 inh 5, IMP-1 inh 3, CRFR2-BP ag -1 and TRPML3 ag 0.
For CCOc1ccc(S(=O)(=O)N2CCN(C(=O)C3CSC4(C)CCC(=O)N34)CC2)cc1 (centres undefined) the results were CRFR2-BP antag -2 and CRFR2-BP ag 1.
For O=C(NCN1CCCCC1)c1cnccn1 the results were TRPN1 ag 0, CRFR2-BP antag 51*, VIM-2 inh -2, IMP-1 inh -1, CRFR2-BP ag 0 and TRPML3 ag 0.
For O=C(O)c1cccc(N2C(=O)c3cccc(Oc4ccc(Cl)cc4)c3C2=O)c1 the results were TRPN1 ag 0, CRFR2-BP antag 19, VIM-2 inh 5, IMP-1 inh 20*, CRFR2-BP ag 2 and TRPML3 ag 0.
For COc1ccccc1NC(=O)/C(C#N)=C/c1ccncc1 the results were CRFR2-BP antag 11, VIM-2 inh -2, IMP-1 inh 0 and CRFR2-BP ag -2.
Screening CCOc1ccc(N(CC(=O)NC2CCC(C)CC2)S(=O)(=O)c2c(C)noc2C)cc1 (centres undefined) returned CRFR2-BP antag 62*, VIM-2 inh -2, IMP-1 inh -3 and CRFR2-BP ag 1.
Cc1c(NC(=S)NC(=O)c2sc3ccccc3c2Cl)cccc1C(=O)O was read as TRPN1 ag 1, CRFR2-BP antag 23, VIM-2 inh -2, IMP-1 inh -1, CRFR2-BP ag 0 and TRPML3 ag 1.
For OCCN1CCN(c2nc(-c3ccccc3)c3cc(Br)ccc3n2)CC1 the results were CRFR2-BP antag -14, VIM-2 inh 8.0*, IMP-1 inh -1 and CRFR2-BP ag 0.
O=C(NCc1ccco1)c1cccc2c1C(=O)c1ccc(N3CCC(Cc4ccccc4)CC3)cc1S2(=O)=O was read as CRFR2-BP antag -14 and CRFR2-BP ag 62*.
O=C(O)C1Sc2[nH]c(=O)sc2C2c3cc(Br)ccc3OC(=O)C12 (centres undefined) was read as TRPN1 ag 6, CRFR2-BP antag -5, VIM-2 inh 5, IMP-1 inh 5.5*, CRFR2-BP ag 2 and TRPML3 ag 4.
For O=C(CCS(=O)(=O)c1ccc(Br)cc1)NCc1ccc(F)cc1 the results were CRFR2-BP antag -2, VIM-2 inh -2, IMP-1 inh 28* and CRFR2-BP ag -2.
Screening C#CCN1C(=O)S/C(=C\c2ccc(-c3ccc(Cl)c(C(=O)O)c3)o2)C1=O returned CRFR2-BP antag 0, VIM-2 inh 9.3*, IMP-1 inh -3 and CRFR2-BP ag 0.
`CC(C)C[C@H]1CN=C(N(C)C)N1CCc1cccc(F)c1` gave CRFR2-BP antag -1 and CRFR2-BP ag 0.
